Measured values published in ChEMBL document CHEMBL1154352, “Toll-like receptor 7 selective synthetic oligoribonucleotide agonists: synthesis and structure-activity relationship studies” (J Med Chem, 2009).
Activity calls are given as the source filed them. No cut-off for these calls is given here.

What was measured:
[1] = Metabolic stability in human serum assessed as full length product remaining after 10 mins by HPLC; type: ADME, cell-free; conditions: read-out: Stability
In short: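 About 0.5 A260 units compound in 1% human serum in PBS, 37 °C; aliquot taken at 10 min, analysed by anion-exchange HPLC for percent intact full-length product.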

[2] = target: T1, Toll-like receptor 8 (Homo sapiens) (UniProt Q9NR97); experiment: Activation of human TLR8 expressed in HEK293XL assessed as fold induction of NF-kappaB activity at 50 ug/ml after 18 hrs by reporter gene assay relative to control
T1 sequence (whole entry): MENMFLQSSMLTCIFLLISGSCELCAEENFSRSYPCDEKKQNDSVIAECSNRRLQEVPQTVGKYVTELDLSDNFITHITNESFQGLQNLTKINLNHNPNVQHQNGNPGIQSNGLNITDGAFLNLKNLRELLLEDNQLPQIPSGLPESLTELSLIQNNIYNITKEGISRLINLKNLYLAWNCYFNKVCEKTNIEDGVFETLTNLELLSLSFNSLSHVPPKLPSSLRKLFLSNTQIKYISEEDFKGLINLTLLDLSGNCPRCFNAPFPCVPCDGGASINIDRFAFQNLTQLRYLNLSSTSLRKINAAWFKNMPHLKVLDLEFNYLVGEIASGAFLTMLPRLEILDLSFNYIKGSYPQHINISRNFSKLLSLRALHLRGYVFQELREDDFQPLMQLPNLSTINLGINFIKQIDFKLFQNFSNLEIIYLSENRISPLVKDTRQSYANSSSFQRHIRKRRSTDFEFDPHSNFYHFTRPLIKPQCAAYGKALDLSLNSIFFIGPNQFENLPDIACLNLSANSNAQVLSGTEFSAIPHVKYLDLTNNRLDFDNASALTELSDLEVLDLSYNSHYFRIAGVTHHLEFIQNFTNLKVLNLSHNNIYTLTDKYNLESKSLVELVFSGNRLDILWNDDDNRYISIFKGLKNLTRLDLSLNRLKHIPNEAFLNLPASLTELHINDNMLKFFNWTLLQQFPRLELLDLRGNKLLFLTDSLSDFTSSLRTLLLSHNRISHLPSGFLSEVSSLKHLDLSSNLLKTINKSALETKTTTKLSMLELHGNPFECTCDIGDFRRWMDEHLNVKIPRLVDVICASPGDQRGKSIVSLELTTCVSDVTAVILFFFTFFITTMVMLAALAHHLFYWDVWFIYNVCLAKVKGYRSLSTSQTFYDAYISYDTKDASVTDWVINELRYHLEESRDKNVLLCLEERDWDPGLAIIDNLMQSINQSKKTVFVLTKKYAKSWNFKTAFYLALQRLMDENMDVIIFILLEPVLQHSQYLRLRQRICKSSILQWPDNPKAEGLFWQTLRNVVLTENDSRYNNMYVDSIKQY
In short: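 HEK293 cells stably expressing human TLR7 or TLR8, transiently transfected with SEAP reporter plasmid; medium replaced, SIMRA compounds added, 18 h incubation. Supernatant SEAP measured by QuantiBlue; expressed as fold increase in NF-κB activity over PBS control. Tabulated data at 50 μg/mL, representative of three independent experiments.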

[3] = target: T2, Toll-like receptor 9 (Mus musculus) (UniProt Q9EQU3); experiment: Activation of mouse TLR9 expressed in HEK293 assessed as induction of NF-kappaB activity reporter gene assay; type: cell-based
T2 sequence (whole entry): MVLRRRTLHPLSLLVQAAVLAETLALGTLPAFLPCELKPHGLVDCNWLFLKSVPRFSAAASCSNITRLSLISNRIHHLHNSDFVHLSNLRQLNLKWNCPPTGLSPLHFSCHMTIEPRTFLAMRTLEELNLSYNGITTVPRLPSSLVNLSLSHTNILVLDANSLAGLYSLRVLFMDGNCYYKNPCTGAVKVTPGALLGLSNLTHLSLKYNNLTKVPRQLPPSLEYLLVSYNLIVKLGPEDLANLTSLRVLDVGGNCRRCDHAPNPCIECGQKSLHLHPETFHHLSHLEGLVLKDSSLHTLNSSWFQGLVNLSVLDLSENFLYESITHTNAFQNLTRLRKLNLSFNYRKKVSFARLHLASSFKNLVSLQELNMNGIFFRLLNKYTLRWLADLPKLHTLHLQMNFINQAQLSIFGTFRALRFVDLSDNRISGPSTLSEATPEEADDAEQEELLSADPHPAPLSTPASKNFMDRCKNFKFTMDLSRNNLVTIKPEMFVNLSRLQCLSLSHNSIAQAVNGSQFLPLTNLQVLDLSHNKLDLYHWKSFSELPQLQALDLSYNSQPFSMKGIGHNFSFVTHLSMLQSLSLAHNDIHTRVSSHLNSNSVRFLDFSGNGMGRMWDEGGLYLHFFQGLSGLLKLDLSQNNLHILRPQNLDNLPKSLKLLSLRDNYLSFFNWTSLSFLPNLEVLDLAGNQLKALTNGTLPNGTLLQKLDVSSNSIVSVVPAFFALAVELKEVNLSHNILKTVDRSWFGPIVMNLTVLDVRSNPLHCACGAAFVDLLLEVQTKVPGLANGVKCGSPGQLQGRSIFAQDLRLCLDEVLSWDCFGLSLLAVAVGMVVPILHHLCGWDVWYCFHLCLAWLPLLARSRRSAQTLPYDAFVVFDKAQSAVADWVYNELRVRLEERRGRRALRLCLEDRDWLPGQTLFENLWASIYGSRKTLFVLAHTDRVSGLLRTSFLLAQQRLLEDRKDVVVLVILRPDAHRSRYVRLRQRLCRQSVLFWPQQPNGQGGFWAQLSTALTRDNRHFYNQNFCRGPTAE

[4] = target: Toll-like receptor 3 (Homo sapiens) (UniProt O15455); experiment: Activation of human TLR3 expressed in HEK293 assessed as induction of NF-kappaB activity reporter gene assay; type: cell-based
Splenocyte [5] = experiment: Immunomodulatory activity in C57BL/6 mouse splenocytes bearing TLR7 receptor assessed as IL6 release at 100 ug/ml after 24 hrs by ELISA; type: functional, cell-based
In short: (§1)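 C57BL/6 splenocytes in RPMI 1640 with 10% FBS, penicillin/streptomycin, 2 mM L-glutamine, plated at 5 × 10^6 cells/mL; compounds in PBS added, 37 °C for 24 h. Supernatant IL-12 and IL-6 by ELISA; representative of three independent experiments.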

Splenocyte [6] = experiment: Immunomodulatory activity in C57BL/6 mouse splenocytes bearing TLR7 receptor assessed as IL12 release at 100 ug/ml after 24 hrs by ELISA; type: functional, cell-based; in short: as §1

Chain of Toll-like receptor 3 (Homo sapiens) (O15455 whole entry): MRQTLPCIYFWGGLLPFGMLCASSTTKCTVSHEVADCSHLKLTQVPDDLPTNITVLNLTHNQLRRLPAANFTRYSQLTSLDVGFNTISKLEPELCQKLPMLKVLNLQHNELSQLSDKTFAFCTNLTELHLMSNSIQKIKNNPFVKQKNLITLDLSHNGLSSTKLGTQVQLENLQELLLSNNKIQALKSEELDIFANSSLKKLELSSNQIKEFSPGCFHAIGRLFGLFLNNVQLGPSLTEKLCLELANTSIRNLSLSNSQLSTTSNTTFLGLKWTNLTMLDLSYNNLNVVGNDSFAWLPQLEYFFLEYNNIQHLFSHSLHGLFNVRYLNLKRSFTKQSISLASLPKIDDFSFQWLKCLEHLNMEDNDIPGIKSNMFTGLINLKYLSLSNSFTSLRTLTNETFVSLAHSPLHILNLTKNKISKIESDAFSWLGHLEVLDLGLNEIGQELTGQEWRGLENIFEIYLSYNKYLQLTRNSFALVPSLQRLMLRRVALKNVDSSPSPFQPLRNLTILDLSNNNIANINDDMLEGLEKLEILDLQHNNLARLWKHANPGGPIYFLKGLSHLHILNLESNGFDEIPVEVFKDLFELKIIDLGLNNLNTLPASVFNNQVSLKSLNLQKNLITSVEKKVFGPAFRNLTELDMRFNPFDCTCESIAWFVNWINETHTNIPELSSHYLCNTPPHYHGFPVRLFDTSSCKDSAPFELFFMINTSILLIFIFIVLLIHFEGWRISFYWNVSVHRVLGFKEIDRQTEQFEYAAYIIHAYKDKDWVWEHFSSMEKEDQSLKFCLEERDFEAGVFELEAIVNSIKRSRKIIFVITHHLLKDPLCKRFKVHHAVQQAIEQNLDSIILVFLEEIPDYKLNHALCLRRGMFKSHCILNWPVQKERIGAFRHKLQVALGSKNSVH

remaining at 10 min [1] | fold change (FC) [2] | Activity [3] | Activity [4] | Activity (Splenocyte [5]) | Activity (Splenocyte [6]) | Compound
82% | 0.2 | inactive | inactive | Active | Active | Nc1ccn([C@@H]2O[C@H](COP(=O)(S)O[C@H]3[C@@H](O)[C@H](n4cnc5c(N)ncnc54)O[C@@H]3COP(=O)(S)O[C@H]3[C@@H](O)[C@H](n4ccc5c(=O)[nH]c(N)nc54)O[C@@H]3COP(=O)(S)O[C@H]3[C@@H](O)[C@H](n4ccc(=O)[nH]c4=O)O[C@@H]3COP(=O)(S)O[C@H]3[C@@H](O)[C@H](n4ccc(=O)[nH]c4=O)O[C@@H]3COP(=O)(S)O[C@H]3[C@@H](O)[C@H](n4cnc5c(N)ncnc54)O[C@@H]3COP(=O)(S)O[C@H]3[C@@H](O)[C@H](n4cnc5c(N)ncnc54)O[C@@H]3CO)[C@@H](OP(=O)(S)OC[C@H]3O[C@@H](n4ccc5c(=O)[nH]c(N)nc54)[C@H](O)[C@@H]3OP(=O)(S)OC[C@H]3O[C@@H](n4ccc(N)nc4=O)[C@H](O)[C@@H]3OP(=O)(S)OC[C@H]3O[C@@H](n4ccc(=O)[nH]c4=O)[C@H](O)[C@@H]3OP(=O)(S)OC[C@H]3O[C@@H](n4ccc5c(=O)[nH]c(N)nc54)[C@H](O)[C@@H]3OP(=O)(S)OCC(O)COP(=O)(S)O[C@H]3[C@@H](O)[C@H](n4ccc5c(=O)[nH]c(N)nc54)O[C@@H]3COP(=O)(S)O[C@H]3[C@@H](O)[C@H](n4ccc(=O)[nH]c4=O)O[C@@H]3COP(=O)(S)O[C@H]3[C@@H](O)[C@H](n4ccc(N)nc4=O)O[C@@H]3COP(=O)(S)O[C@H]3[C@@H](O)[C@H](n4ccc5c(=O)[nH]c(N)nc54)O[C@@H]3COP(=O)(S)O[C@H]3[C@@H](O)[C@H](n4ccc(N)nc4=O)O[C@@H]3COP(=O)(S)O[C@H]3[C@@H](O)[C@H](n4cnc5c(N)ncnc54)O[C@@H]3COP(=O)(S)O[C@H]3[C@@H](O)[C@H](n4ccc5c(=O)[nH]c(N)nc54)O[C@@H]3COP(=O)(S)O[C@H]3[C@@H](O)[C@H](n4ccc(=O)[nH]c4=O)O[C@@H]3COP(=O)(S)O[C@H]3[C@@H](O)[C@H](n4ccc(=O)[nH]c4=O)O[C@@H]3COP(=O)(S)O[C@H]3[C@@H](O)[C@H](n4cnc5c(N)ncnc54)O[C@@H]3COP(=O)(S)O[C@H]3[C@@H](O)[C@H](n4cnc5c(N)ncnc54)O[C@@H]3CO)[C@H]2O)c(=O)n1 (some centres not stated)
84% | 4.9 | inactive | inactive | Active | Active | Nc1ccn([C@@H]2O[C@H](COP(=O)(S)O[C@H]3[C@@H](O)[C@H](n4cnc5c(N)ncnc54)O[C@@H]3CO)[C@@H](OP(=O)(S)OC[C@H]3O[C@@H](n4ccc(=O)[nH]c4=O)[C@H](O)[C@@H]3OP(=O)(S)OC[C@H]3O[C@@H](n4ccc(=O)[nH]c4=O)[C@H](O)[C@@H]3OP(=O)(S)OC[C@H]3O[C@@H](n4ccc5c(=O)[nH]c(N)nc54)[C@H](O)[C@@H]3OP(=O)(S)OC[C@H]3O[C@@H](n4cnc5c(N)ncnc54)[C@H](O)[C@@H]3OP(=O)(S)OC[C@H]3O[C@@H](n4cnc5c(N)ncnc54)[C@H](O)[C@@H]3OP(=O)(S)OC[C@H]3O[C@@H](n4ccc(N)nc4=O)[C@H](O)[C@@H]3OP(=O)(S)OC[C@H]3O[C@@H](n4ccc(=O)[nH]c4=O)[C@H](O)[C@@H]3OP(=O)(S)OC[C@H]3O[C@@H](n4ccc(=O)[nH]c4=O)[C@H](O)[C@@H]3OP(=O)(S)OC[C@H]3O[C@@H](n4ccc5c(=O)[nH]c(N)nc54)[C@H](O)[C@@H]3OP(=O)(S)OCC(O)COP(=O)(S)O[C@H]3[C@@H](O)[C@H](n4ccc5c(=O)[nH]c(N)nc54)O[C@@H]3COP(=O)(S)O[C@H]3[C@@H](O)[C@H](n4ccc(=O)[nH]c4=O)O[C@@H]3COP(=O)(S)O[C@H]3[C@@H](O)[C@H](n4ccc(=O)[nH]c4=O)O[C@@H]3COP(=O)(S)O[C@H]3[C@@H](O)[C@H](n4ccc(N)nc4=O)O[C@@H]3COP(=O)(S)O[C@H]3[C@@H](O)[C@H](n4cnc5c(N)ncnc54)O[C@@H]3COP(=O)(S)O[C@H]3[C@@H](O)[C@H](n4cnc5c(N)ncnc54)O[C@@H]3COP(=O)(S)O[C@H]3[C@@H](O)[C@H](n4ccc5c(=O)[nH]c(N)nc54)O[C@@H]3COP(=O)(S)O[C@H]3[C@@H](O)[C@H](n4ccc(=O)[nH]c4=O)O[C@@H]3COP(=O)(S)O[C@H]3[C@@H](O)[C@H](n4ccc(=O)[nH]c4=O)O[C@@H]3COP(=O)(S)O[C@H]3[C@@H](O)[C@H](n4ccc(N)nc4=O)O[C@@H]3COP(=O)(S)O[C@H]3[C@@H](O)[C@H](n4cnc5c(N)ncnc54)O[C@@H]3CO)[C@H]2O)c(=O)n1 (some centres not stated)
